According to ChEMBL document CHEMBL5058577, “EUbOPEN Chemogenomics Library 2 (Multiplex)” (2022):

System: Fibroblast
Assay: Multiplex assay against human fibroblast
Assay type: toxicity, cell-based
Method in brief: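 At seeding, live cells were stained with Hoechst33342, BioTracker Green Microtubule Cytoskeleton Dye, MitoTracker Red and Annexin V Alexa Fluor 680. After compound addition they were imaged on a CQ1 microscope at 37°C and 5% CO2, and CellPathfinder machine-learning gating sorted them into Hoechst high-intensity objects or normal cells, with normal cells further split into healthy, pyknosed or fragmented nuclei and pyknosed cells into mitotic or apoptotic. Tubulin, mitochondrial-mass and membrane-permeability phenotypes are given as per cents of cells with healthy nuclei.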

[1] = 12 h, 1 µM, compound concentration 1 uM, replicate 1
[2] = 12 h, 1 µM, compound concentration 1 uM, replicate 2
[3] = 12 h, 10 µM, compound concentration 10 uM, replicate 1
[4] = 12 h, 10 µM, compound concentration 10 uM, replicate 2
[5] = 24 h, 1 µM, compound concentration 1 uM, replicate 1
[6] = 24 h, 1 µM, compound concentration 1 uM, replicate 2
[7] = 24 h, 10 µM, compound concentration 10 uM, replicate 1
[8] = 24 h, 10 µM, compound concentration 10 uM, replicate 2
[9] = 48 h, 1 µM, compound concentration 1 uM, replicate 1
[10] = 48 h, 1 µM, compound concentration 1 uM, replicate 2
[11] = 48 h, 10 µM, compound concentration 10 uM, replicate 1
[12] = 48 h, 10 µM, compound concentration 10 uM, replicate 2

## O=C(NCCN1CCC(n2c(=O)[nH]c3cc(Cl)ccc32)CC1)c1ccc(F)cc1 [HALOPEMIDE]
[1]
  Population Apoptotic (%): 32%
  Population Fragmented Nuclei (%): 11%
  Population Healthy Nuclei (%): 62%
  Population Hoechst High Intensity Objects (%): 0%
  Population Membrane Permeable-Phenotype (%): 1%
  Population Mitochondria Different-Phenotype (%): 10%
  Population Mitotic Cells (%): 67%
  Population Normal (%): 99%
  Population Pyknosed Nuclei (%): 26%
  Population Tubulin-Different-Phenotype (%): 29%
  Total Cell Count: 120
[2]
  Population Apoptotic (%): 44%
  Population Fragmented Nuclei (%): 27%
  Population Healthy Nuclei (%): 43%
  Population Hoechst High Intensity Objects (%): 7%
  Population Membrane Permeable-Phenotype (%): 10%
  Population Mitochondria Different-Phenotype (%): 0%
  Population Mitotic Cells (%): 56%
  Population Normal (%): 92%
  Population Pyknosed Nuclei (%): 29%
  Population Tubulin-Different-Phenotype (%): 56%
  Total Cell Count: 92
[3]
  Population Apoptotic (%): 55%
  Population Fragmented Nuclei (%): 15%
  Population Healthy Nuclei (%): 54%
  Population Hoechst High Intensity Objects (%): 3%
  Population Membrane Permeable-Phenotype (%): 0%
  Population Mitochondria Different-Phenotype (%): 17%
  Population Mitotic Cells (%): 44%
  Population Normal (%): 96%
  Population Pyknosed Nuclei (%): 30%
  Population Tubulin-Different-Phenotype (%): 77%
  Total Cell Count: 204
[4]
  Population Apoptotic (%): 31%
  Population Fragmented Nuclei (%): 24%
  Population Healthy Nuclei (%): 34%
  Population Hoechst High Intensity Objects (%): 4%
  Population Membrane Permeable-Phenotype (%): 6%
  Population Mitochondria Different-Phenotype (%): 14%
  Population Mitotic Cells (%): 68%
  Population Normal (%): 95%
  Population Pyknosed Nuclei (%): 41%
  Population Tubulin-Different-Phenotype (%): 87%
  Total Cell Count: 148
[5]
  Population Apoptotic (%): 58%
  Population Fragmented Nuclei (%): 16%
  Population Healthy Nuclei (%): 69%
  Population Hoechst High Intensity Objects (%): 3%
  Population Membrane Permeable-Phenotype (%): 1%
  Population Mitochondria Different-Phenotype (%): 9%
  Population Mitotic Cells (%): 41%
  Population Normal (%): 96%
  Population Pyknosed Nuclei (%): 13%
  Population Tubulin-Different-Phenotype (%): 38%
  Total Cell Count: 128
[6]
  Population Apoptotic (%): 37%
  Population Fragmented Nuclei (%): 32%
  Population Healthy Nuclei (%): 41%
  Population Hoechst High Intensity Objects (%): 10%
  Population Membrane Permeable-Phenotype (%): 5%
  Population Mitochondria Different-Phenotype (%): 8%
  Population Mitotic Cells (%): 62%
  Population Normal (%): 90%
  Population Pyknosed Nuclei (%): 26%
  Population Tubulin-Different-Phenotype (%): 59%
  Total Cell Count: 100
[7]
  Population Apoptotic (%): 67%
  Population Fragmented Nuclei (%): 23%
  Population Healthy Nuclei (%): 51%
  Population Hoechst High Intensity Objects (%): 5%
  Population Membrane Permeable-Phenotype (%): 0%
  Population Mitochondria Different-Phenotype (%): 28%
  Population Mitotic Cells (%): 32%
  Population Normal (%): 95%
  Population Pyknosed Nuclei (%): 24%
  Population Tubulin-Different-Phenotype (%): 78%
  Total Cell Count: 220
[8]
  Population Apoptotic (%): 41%
  Population Fragmented Nuclei (%): 26%
  Population Healthy Nuclei (%): 38%
  Population Hoechst High Intensity Objects (%): 6%
  Population Membrane Permeable-Phenotype (%): 12%
  Population Mitochondria Different-Phenotype (%): 32%
  Population Mitotic Cells (%): 58%
  Population Normal (%): 93%
  Population Pyknosed Nuclei (%): 35%
  Population Tubulin-Different-Phenotype (%): 94%
  Total Cell Count: 140
[9]
  Population Apoptotic (%): 52%
  Population Fragmented Nuclei (%): 14%
  Population Healthy Nuclei (%): 68%
  Population Hoechst High Intensity Objects (%): 3%
  Population Membrane Permeable-Phenotype (%): 4%
  Population Mitochondria Different-Phenotype (%): 7%
  Population Mitotic Cells (%): 47%
  Population Normal (%): 96%
  Population Pyknosed Nuclei (%): 17%
  Population Tubulin-Different-Phenotype (%): 36%
  Total Cell Count: 128
[10]
  Population Apoptotic (%): 35%
  Population Fragmented Nuclei (%): 38%
  Population Healthy Nuclei (%): 43%
  Population Hoechst High Intensity Objects (%): 4%
  Population Membrane Permeable-Phenotype (%): 14%
  Population Mitochondria Different-Phenotype (%): 4%
  Population Mitotic Cells (%): 64%
  Population Normal (%): 95%
  Population Tubulin-Different-Phenotype (%): 63%
  Total Cell Count: 99
[11]
  Population Apoptotic (%): 80%
  Population Fragmented Nuclei (%): 32%
  Population Healthy Nuclei (%): 50%
  Population Hoechst High Intensity Objects (%): 10%
  Population Membrane Permeable-Phenotype (%): 0%
  Population Mitochondria Different-Phenotype (%): 35%
  Population Mitotic Cells (%): 19%
  Population Normal (%): 89%
  Population Pyknosed Nuclei (%): 17%
  Population Tubulin-Different-Phenotype (%): 77%
  Total Cell Count: 229
[12]
  Population Apoptotic (%): 48%
  Population Fragmented Nuclei (%): 35%
  Population Healthy Nuclei (%): 45%
  Population Hoechst High Intensity Objects (%): 5%
  Population Membrane Permeable-Phenotype (%): 10%
  Population Mitochondria Different-Phenotype (%): 15%
  Population Mitotic Cells (%): 52%
  Population Normal (%): 94%
  Population Pyknosed Nuclei (%): 19%
  Population Tubulin-Different-Phenotype (%): 96%
  Total Cell Count: 136
